High-throughput results as filed in PubChem.
In the library only some 3.6% were active in any assay of this set; here they are far more common.
BB579 growth dn: reduces growth of yeast BB579 in restrictive medium; S. cerevisiae BB579 growth, OD615, 48 h; inhibition, % at 10 µM; 0.51% of 140,000 active;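 active means inhibition above a set limit, 3 SD over the mean compound inhibition, cut at about 44% in these data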
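Assay system: S. cerevisiae DeaD strain BB579 yeast. Medium: CSMM-D restrictive synthetic medium containing dextrose (glucose). Times: 4 h cell preincubation, 48 h compound exposure, 30 °C humidified. Signal: OD615 turbidity measurement. Benchmarks: positive control amphotericin B 10 µg/mL.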
Measles CPE: protection of cells from measles virus; Measles virus-infected cells, CPE protection, absorbance; protection (pct of control), % at 4 µM; 1.5% of 140,000 active; in the data active means protection mostly above about 24%, no sharp cut-off; inactive means mostly below about 26%
Yeast life ext: yeast lifespan extension | inhibition of the nicotinamide effect, % at 10 µM | 0.68% of 130,000 active | AID 775 | S. cerevisiae growth with nicotinamide, OD615; deaD strain in restrictive glucose medium;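 active means inhibition above a set limit, placed 3 SD over the median of all compounds, cut at about 26% in these data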
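Test system: DeaD-strain S. cerevisiae / Buffer or medium: restrictive glucose medium / Also added: nicotinamide 1.5 mM / Doses: one concentration, 10 µM, DMSO 0.25% / Schedule: 48 h at 30 °C / Signal: OD615 measurement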
RAM network inh: inhibitors of the yeast RAM network. inhibition, % at 50 µM. S. cerevisiae dse1pr::URA3 reporter, 5-FOA growth OD615, 2 d; analog-sensitive cbk1-as2 kinase mutant strain. 1.8% of 190,000 active;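 active means inhibition above a set limit, 3 SD over mean compound inhibition, cut at about 8.4% in these data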;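 further: inhibition rescues growth on 5-FOA so higher OD means more RAM inhibition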
A number is an active result; n = inactive; x = no result shown.

SMILES	BB579 growth dn	Measles CPE	Yeast life ext	RAM network inh
CC1(C)CC(=O)c2sc(NS(C)(=O)=O)nc2C1	n	n	97	n
O=C(Cn1nnc(-c2ccccc2F)n1)NCc1ccco1	x	x	x	n
CCOC(=O)CCC(=O)Nc1ccc([N+](=O)[O-])cc1C	x	x	x	n
CCOC(=O)c1sc(-c2ccccc2)cc1NC(=O)CSc1nnnn1C	n	n	n	8.4
CCn1c(SCC(=O)NNC(=O)c2ccco2)nnc1-c1ccco1	x	x	x	n
CCN(CCNC(=O)C1CCCN(S(=O)(=O)CC)C1)c1ccccc1 (configuration not stated)	n	n	n	n
Cn1cc2cc(NC(N)=S)ccc2n1	x	x	x	n
COC(=O)C1CSC(C(=O)OC)N1C(=O)CN1CCN(c2ccc(OC)cc2)CC1 (configuration not stated)	x	x	x	n
O=C(Nc1cccc(F)c1)c1cc(S(=O)(=O)N2CCOCC2)cs1	x	x	x	n
COc1cc(NC(=O)Cc2ccccc2)cc(OC)c1	n	58.5	n	n
Cc1c(NC(=S)N/N=C\c2ccccc2O)c(=O)n(-c2ccccc2)n1C	n	55	n	n
CC(C)c1ccc(NC(=O)c2sccc2-n2cccc2)cc1	x	x	x	8.6
Cc1nc2ccc(NC(=O)c3cc([N+](=O)[O-])cc([N+](=O)[O-])c3Cl)cc2s1	89	n	n	n
O=C(/C=C(\O)c1ccc(Cl)cc1)C(=O)NNC(=O)C(O)(c1ccccc1)c1ccccc1	n	n	62	n
CC1=C(C(=O)OCc2ccccc2)C(c2ccccc2)NC(=O)N1CCCCCC(=O)O (configuration not stated)	n	n	n	10
O=C1CC(c2ccccc2)CC(O)=C1C=NCCN1CCN(C(=O)Nc2ccccc2)CC1 (configuration not stated)	n	n	92	n
CC1CN(C(=O)CSc2nc(-c3ccccc3)cs2)CC(C)O1 (configuration not stated)	n	n	n	n
CC(=O)Nc1ccc(OCC(O)Cn2c3ccccc3c3ccccc32)c(C)c1 (configuration not stated)	n	n	n	n
Cc1cc(C(=O)Nc2c(C)n(C)n(-c3ccccc3)c2=O)on1	n	n	n	n
COc1ccc(NC(=O)Nc2c(SC)nsc2SC)cc1	x	x	x	n
O=C(CSc1ccc(-c2cccs2)nn1)Nc1ccccc1	x	x	x	n
CC1=C(C(=O)Nc2ccccc2C)C(c2ccc(C)o2)NC(=S)N1 (configuration not stated)	n	n	n	n
COc1ccccc1CNC(=O)C(CCSC)NS(=O)(=O)c1ccc2c(c1)oc(=O)n2C (configuration not stated)	n	n	87	n
CCOc1c2ccc(C(=O)NCc3ccc(C(F)(F)F)cc3C(F)(F)F)cc2nn1C	n	n	n	n
O=C(N/N=C/c1c[nH]c2ccccc12)c1ccncc1	n	n	n	n
SMILES	BB579 growth dn	Measles CPE	Yeast life ext	RAM network inh
CCc1ccc(C(=O)NNC(=S)Nc2ccc(S(N)(=O)=O)cc2)s1	x	x	x	n
COCCSc1ccccc1C(=O)N1CCc2ccccc2C1	x	x	x	n
Cc1cccc(C(=O)O/N=C/c2c(N3CCOCC3)n(C)c3ccccc23)c1	52.6	32.0	n	n
O=C(NN=C1CCCC1)c1ccccc1OCc1ccc(Cl)cc1	x	x	x	n
Cc1ccc(OCC(=O)NC(=S)Nc2ccc(Br)cn2)cc1C	x	x	x	9.5
COc1ccc(Cc2nc(C(=O)Nc3ccc(Cl)cc3)cs2)cc1	n	n	n	8.8
Cc1ccccc1C(=O)O/N=C/c1c(N2CCOCC2)n(C)c2ccccc12	79	n	n	n
CCOC(=O)c1sc2nc(CC(=O)OC)nc(NCc3ccco3)c2c1C	n	n	n	11
Cc1c(NC(=O)C(=O)/C=C(\O)c2ccc(Cl)cc2)c(=O)n(-c2ccccc2)n1C	n	n	79	n
O=C(Cc1ccc(Br)c2ccccc12)N/N=C/c1ccccn1	x	x	x	n
CC(=O)OC(C#CCN1CCOCC1)c1ccccc1 (configuration not stated)	n	46.3	n	n
CSc1ccccc1C(=O)N1CCN(c2ncccn2)CC1	x	x	x	n
CCOC(=O)C1CCN(CCC(=O)Nc2ccc(C)c(C)c2)CC1	x	x	x	n
Nn1cnnc1N/N=C/c1cc(Br)cc(Br)c1O	n	n	n	9.6
COc1cccc(-c2cc(C(=O)Nc3cccc(O)c3)no2)c1	n	n	n	9.2
